Bioassay records from PubChem.
IMP-1 inhibitor: IMP-1 metallo-beta-lactamase inhibitors, primary screen, biochemical, epi-absorbance readout, Pseudomonas aeruginosa enzyme. metallo-beta-lactamase IMP-1 (Pseudomonas aeruginosa). purified IMP-1, nitrocefin hydrolysis, epi-absorbance fluorescence. inhibition, % at 5.6 µM. 290,000 compounds, 0.45% hits. AID 1556, 2009;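 active = inhibition above the mean plus 3 SD of all compounds in the same screening run, cut at about 4.5% in these data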
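Material – recombinant IMP-1 enzyme, purified · Amount – IMP-1 0.2 nM before substrate addition · Medium – HEPES buffer pH 7.1 with ZnSO4 and Brij 35 · Timing – 25 °C, 15 min preincubation, 25 min reaction · Measured by – plate fluorescence quenching by hydrolysis product, ex 480/em 530 nm · Read-out – percent enzyme inhibition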
NALP3 yeast inh: NALP3 inflammasome inhibitors in reconstituted yeast, primary screen, luminescence, uHTS | 330,000 compounds, 0.39% hits | AID 2825, 2010 | inhibition, % at 10 µM | Yeast reconstituted NLRP3/ASC/caspase-1, beta-gal luminescence, 24 h;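 active = inhibition of 50% or more; inactive = inhibition below 50%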
VIM-2 inh: VIM-2 metallo-beta-lactamase inhibitors, primary screen, biochemical, epi-absorbance readout, Pseudomonas aeruginosa enzyme | purified VIM-2, nitrocefin hydrolysis, epi-absorbance fluorescence | inhibition, % at 5.6 µM | 290,000 compounds, 0.89% hits;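 active = inhibition above the mean of all tested compounds plus 3 SD, cutoff set per screening run, cut at about 7.5% in these data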;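 note: red hydrolysis product quenches plate fluorescence so inhibitors raise well fluorescence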
NALP1 inh: NALP1 inflammasome inhibitors in reconstituted yeast, colorimetric, S. cerevisiae, triplicate retest. S. cerevisiae NALP1/ASC/caspase-1 growth, X-gal OD620, 72 h. inhibition, % at 10 µM. 280,000 compounds, 0.61% hits. AID 2071, 2009; in the data active = inhibition mostly above about 24%, no sharp cut-off; inactive = mostly below about 32%
PolyA inhibitor: polyadenylation inhibitors in yeast reporter cells, primary screen, luminescence, S. cerevisiae; S. cerevisiae SKY197-pL101 polyadenylation reporter, beta-gal luminescence; efflux-impaired pdr1/pdr3 knockout yeast; score 100 = 6 SD above DMSO; activity score, % at 12 µM; 300,000 compounds, 0.02% hits; AID 1875, 2009;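 active = lowest replicate activity score at least 50, where 100 means six control SD above control mean; inconclusive = lowest score under 50 but half or more replicates reach 50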;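 note: yeast exposed to compound for 9 h at 30 °C; higher score means more reporter readthrough which indicates perturbed polyadenylation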
Mot1-301 SUMO: yeast Mot1-301 growth rescue at high temperature, primary screen, SUMOylation pathway inhibitor project, S. cerevisiae, ATP luminescence, 38.5C. S. cerevisiae Mot1-301 growth rescue; percent above DMSO median, 100 means doubled. growth rescue, % at 18.8 µM. 320,000 compounds, 1% hits;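 active = every valid replicate shows activation above 250% relative to neutral control wells; inactive = the rest, any valid replicate at or below 250%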
Each line names hits and unclear results; the compound was inactive in the other large screens. Compounds with a hit are over-represented: about 2.9% of the library has one in this group of screens.

COc1ccc(C(=O)N/N=C\c2coc3ccccc3c2=O)cc1	none
CCOCCCN(C)C1CCN(C(=O)c2oc3ccccc3c2NC(=O)c2cccc([N+](=O)[O-])c2)CC1	none
Cn1ccnc1C1CCCCN1C(=O)c1cc(COc2ccc(F)cc2Cl)on1 (stereo not drawn)	none
CC1CCCC(C)N1C(=O)Cn1nnc(-c2ccc([N+](=O)[O-])cc2)n1 (stereo not drawn)	none
O=C(Nc1ccc(Cl)c(Cl)c1)Oc1ccc(NC(=O)c2ccco2)cc1	NALP1 inh 100
O=C(NN1C(=O)C2C(c3ccccc3)C=CC(c3ccccc3)C2C1=O)c1ccncc1 (stereo not drawn)	IMP-1 inhibitor 12
c1ccc(COc2ccc(OCCn3cncn3)cc2)cc1	Mot1-301 SUMO 252.2
COc1ccc2c(C(=O)CCl)c[nH]c2c1	none (no result: NALP1 inh)
CC(C)Cn1c(-c2ccc(Cl)cc2)cnc1SCC(=O)N1CCOCC1	Mot1-301 SUMO 306
Cc1ccc(S(=O)(=O)N2CCOCC2)s1	none
O=C1NC(=Nc2ccccc2)S/C1=C\c1cccn1-c1ccccc1	NALP1 inh 39 (no result: Mot1-301 SUMO)
Cc1nc2ccc(NC(=O)Cc3ccc4c(c3)OCCO4)cc2s1	PolyA inhibitor 84.3
NC(=O)c1c(NC(=O)CN2C(=O)NC(Cc3ccccc3)C2=O)sc2c1CCC2 (stereo not drawn)	NALP1 inh 41.9
Cc1ccc2c(c1)C(=O)N1[C@H]3c4cc(C)ccc4OC[C@@H]3[C@H](c3ccccc3)[C@]1(C)C(=O)N2	none (no result: IMP-1 inhibitor, VIM-2 inh, NALP1 inh, PolyA inhibitor)
N=c1c(C(=O)NCC2CCCO2)cc2c(=O)n3ccccc3nc2n1Cc1ccc(F)cc1 (stereo not drawn)	VIM-2 inh 9.7
COc1cccc2c(=O)c3ccoc3n(C)c12	Mot1-301 SUMO 350
COc1cc2c(cc1OC)CN(CC(=O)Nc1ccc(F)cc1)C(C(=O)O)C2 (stereo not drawn)	none
Cc1cc(C)n(CC(=O)n2c3ccccc3c3ccccc32)n1	none
Fc1ccc2[nH]c3c(N4CCc5ccccc5C4)ncnc3c2c1	none
Cc1cccnc1NC(=O)C1COc2ccccc2O1 (stereo not drawn)	none
O=C(O)c1ccccc1C(=O)NNc1ccc(F)cc1F	none
Cc1nc(NC2=NCN(CCc3ccccc3)CN2)nc2c(C)cccc12	none (no result: NALP3 yeast inh, NALP1 inh, PolyA inhibitor, Mot1-301 SUMO)
CCN(C(=O)C(C)N1C(=O)/C(=C/c2ccco2)SC1=S)C1CCS(=O)(=O)C1 (stereo not drawn)	IMP-1 inhibitor 7.8
Cc1csc2nc3ccccc3c(=O)n12	VIM-2 inh 7.8
Cc1ccc(-n2ncc(C(=O)O)c2C2CCN(C(=O)OC(C)(C)C)CC2)cc1	VIM-2 inh 8.4
O=C(CSc1nnnn1-c1cccc(F)c1)NC1CCCCC1	none (no result: IMP-1 inhibitor, VIM-2 inh, NALP1 inh, PolyA inhibitor)
CC(C(=O)Nc1ccc(Cl)cc1Cl)N1C(=O)NC2(CCCC2)C1=O (stereo not drawn)	none
CCC(O)(CC)C(=O)N/N=C/c1cc(Br)cc(Br)c1O	Mot1-301 SUMO 494
O=C(Nc1nccs1)c1nc(-c2ccccc2)n(-c2ccccc2)n1	Mot1-301 SUMO 314
Cc1cc(=O)oc2c(C)c(OCC(=O)NCCCN3CCOCC3)ccc12	VIM-2 inh 7.8
COc1ccc(-c2n[nH]c(=S)n2-c2ccccc2C)cc1	VIM-2 inh 8.8
COc1ccc(N2CCN(C(=O)Cc3coc4cc(C)ccc34)CC2)cc1	none
Cc1ccc(S(=O)(=O)CCC(=O)OCC(=O)NC2CCS(=O)(=O)C2)cc1 (stereo not drawn)	none (no result: IMP-1 inhibitor, VIM-2 inh, NALP1 inh)
